Reference: paper PMC2741613 (Journal of the American Chemical Society, 2009)

How the values were obtained:
[1] = molecular target: T1, PTP1B (Homo sapiens, UniProt P18031); assay: PTP activity assay with pNPP, PTP1B; format: biochemical
T1 sequence (P18031 1-435): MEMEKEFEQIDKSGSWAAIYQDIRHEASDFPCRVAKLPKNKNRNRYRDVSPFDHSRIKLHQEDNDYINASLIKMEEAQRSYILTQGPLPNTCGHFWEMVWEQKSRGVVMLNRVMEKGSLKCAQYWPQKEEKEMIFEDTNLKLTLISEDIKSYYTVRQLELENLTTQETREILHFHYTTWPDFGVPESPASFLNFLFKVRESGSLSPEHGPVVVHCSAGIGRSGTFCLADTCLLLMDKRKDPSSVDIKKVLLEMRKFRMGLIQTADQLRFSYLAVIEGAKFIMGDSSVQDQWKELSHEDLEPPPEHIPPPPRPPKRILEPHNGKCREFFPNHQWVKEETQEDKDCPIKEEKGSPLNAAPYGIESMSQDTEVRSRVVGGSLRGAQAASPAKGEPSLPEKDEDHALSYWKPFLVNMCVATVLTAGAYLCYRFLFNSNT
In short: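 Reactions started by adding enzyme (2 nM final) to mixtures with varied pNPP and varied test compound. Rates fitted with an enzyme-kinetics model to give Ki and mode of inhibition.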

[2] = molecular target: T2, LMWPTP (Homo sapiens, UniProt P24666); assay: PTP activity assay with pNPP, LMWPTP; format: biochemical
T2 sequence (P24666 1-158): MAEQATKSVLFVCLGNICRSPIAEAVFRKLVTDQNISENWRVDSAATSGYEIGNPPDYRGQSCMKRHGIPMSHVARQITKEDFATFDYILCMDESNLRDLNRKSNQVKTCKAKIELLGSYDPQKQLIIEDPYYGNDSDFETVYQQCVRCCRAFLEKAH
In short: (§1)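 Reactions started by adding enzyme to mixtures with various pNPP and test-compound concentrations. Rates were fitted with an enzyme-kinetics model for Ki.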

[3] = tested on: pSrc416 in PTP1B−/− mouse embryo fibroblast cells; assay: Src phosphorylation at Tyr416 in cells; format: cell-based; details: treated for two hours, various concentrations
In short: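 PTP1B−/− mouse embryo fibroblasts at 80% confluence were exposed to test compound for two hours, then lysed and cleared at 15,000 rpm for 10 min. 30 μg total protein run on SDS-PAGE and blotted to PVDF. Probed with anti-pSrc416, anti-pSrc527 and anti-Src antibodies, HRP-conjugated secondaries.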

[4] = molecular target: PTPα (Homo sapiens, UniProt P18433); assay: PTP activity assay with pNPP, PTPα; format: biochemical
In short: as §1

[5] = molecular target: T3, Cdc14A (Homo sapiens, UniProt Q9UNH5); assay: PTP activity assay with pNPP, Cdc14A; format: biochemical
T3 sequence (Q9UNH5 1-594): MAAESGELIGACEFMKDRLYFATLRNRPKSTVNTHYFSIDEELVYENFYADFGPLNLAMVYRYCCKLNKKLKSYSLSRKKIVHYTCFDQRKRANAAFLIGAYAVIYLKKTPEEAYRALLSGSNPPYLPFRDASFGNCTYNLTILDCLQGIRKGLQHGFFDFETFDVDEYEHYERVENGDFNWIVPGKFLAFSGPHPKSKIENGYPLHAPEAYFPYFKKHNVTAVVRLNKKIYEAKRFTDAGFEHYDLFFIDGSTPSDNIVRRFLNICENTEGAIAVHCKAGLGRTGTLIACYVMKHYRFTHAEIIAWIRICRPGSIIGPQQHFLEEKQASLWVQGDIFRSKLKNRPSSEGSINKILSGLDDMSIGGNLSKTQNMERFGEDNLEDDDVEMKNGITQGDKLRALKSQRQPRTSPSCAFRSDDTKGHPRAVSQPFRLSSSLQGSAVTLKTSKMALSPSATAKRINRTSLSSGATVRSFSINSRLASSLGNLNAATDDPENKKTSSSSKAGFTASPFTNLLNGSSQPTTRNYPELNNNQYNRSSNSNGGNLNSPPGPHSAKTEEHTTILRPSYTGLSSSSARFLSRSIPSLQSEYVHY
In short: as §1

[6] = molecular target: T4, CD45 (Homo sapiens, UniProt P08575); assay: PTP activity assay with pNPP, CD45; format: biochemical
T4 sequence (P08575 26-1306): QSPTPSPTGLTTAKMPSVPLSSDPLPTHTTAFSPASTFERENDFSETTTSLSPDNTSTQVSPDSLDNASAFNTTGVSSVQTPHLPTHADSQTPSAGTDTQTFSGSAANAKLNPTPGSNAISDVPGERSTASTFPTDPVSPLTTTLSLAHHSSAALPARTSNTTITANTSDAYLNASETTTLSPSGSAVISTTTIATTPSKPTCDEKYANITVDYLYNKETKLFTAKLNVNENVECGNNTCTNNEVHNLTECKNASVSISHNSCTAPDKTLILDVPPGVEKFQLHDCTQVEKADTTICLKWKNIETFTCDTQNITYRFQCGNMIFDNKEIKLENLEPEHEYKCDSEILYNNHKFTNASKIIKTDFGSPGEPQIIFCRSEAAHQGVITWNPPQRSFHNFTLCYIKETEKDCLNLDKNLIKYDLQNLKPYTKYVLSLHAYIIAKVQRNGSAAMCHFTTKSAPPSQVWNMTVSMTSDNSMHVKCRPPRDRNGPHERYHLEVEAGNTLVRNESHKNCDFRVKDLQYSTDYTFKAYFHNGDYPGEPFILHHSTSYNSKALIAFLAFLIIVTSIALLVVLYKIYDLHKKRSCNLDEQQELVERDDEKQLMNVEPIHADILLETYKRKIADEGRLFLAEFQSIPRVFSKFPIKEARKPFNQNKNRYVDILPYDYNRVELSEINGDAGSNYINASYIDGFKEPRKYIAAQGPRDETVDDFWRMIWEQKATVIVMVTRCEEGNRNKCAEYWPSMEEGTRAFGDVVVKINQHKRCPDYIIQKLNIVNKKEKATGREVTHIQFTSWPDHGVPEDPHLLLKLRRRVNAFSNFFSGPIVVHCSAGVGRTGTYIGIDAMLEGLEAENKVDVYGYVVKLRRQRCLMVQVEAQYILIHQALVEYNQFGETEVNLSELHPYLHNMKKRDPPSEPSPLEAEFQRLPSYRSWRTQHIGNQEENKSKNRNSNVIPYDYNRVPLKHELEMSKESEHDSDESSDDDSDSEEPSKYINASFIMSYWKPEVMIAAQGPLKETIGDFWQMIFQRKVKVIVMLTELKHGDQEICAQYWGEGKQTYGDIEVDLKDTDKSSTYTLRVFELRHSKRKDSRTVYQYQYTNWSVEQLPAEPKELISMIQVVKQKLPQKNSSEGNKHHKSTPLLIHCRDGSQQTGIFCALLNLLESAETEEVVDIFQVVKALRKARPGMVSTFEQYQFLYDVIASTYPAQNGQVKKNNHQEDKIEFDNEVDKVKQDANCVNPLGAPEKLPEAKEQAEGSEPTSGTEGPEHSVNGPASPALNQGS
In short: as §1

Sequence of PTPα (P18433 20-802): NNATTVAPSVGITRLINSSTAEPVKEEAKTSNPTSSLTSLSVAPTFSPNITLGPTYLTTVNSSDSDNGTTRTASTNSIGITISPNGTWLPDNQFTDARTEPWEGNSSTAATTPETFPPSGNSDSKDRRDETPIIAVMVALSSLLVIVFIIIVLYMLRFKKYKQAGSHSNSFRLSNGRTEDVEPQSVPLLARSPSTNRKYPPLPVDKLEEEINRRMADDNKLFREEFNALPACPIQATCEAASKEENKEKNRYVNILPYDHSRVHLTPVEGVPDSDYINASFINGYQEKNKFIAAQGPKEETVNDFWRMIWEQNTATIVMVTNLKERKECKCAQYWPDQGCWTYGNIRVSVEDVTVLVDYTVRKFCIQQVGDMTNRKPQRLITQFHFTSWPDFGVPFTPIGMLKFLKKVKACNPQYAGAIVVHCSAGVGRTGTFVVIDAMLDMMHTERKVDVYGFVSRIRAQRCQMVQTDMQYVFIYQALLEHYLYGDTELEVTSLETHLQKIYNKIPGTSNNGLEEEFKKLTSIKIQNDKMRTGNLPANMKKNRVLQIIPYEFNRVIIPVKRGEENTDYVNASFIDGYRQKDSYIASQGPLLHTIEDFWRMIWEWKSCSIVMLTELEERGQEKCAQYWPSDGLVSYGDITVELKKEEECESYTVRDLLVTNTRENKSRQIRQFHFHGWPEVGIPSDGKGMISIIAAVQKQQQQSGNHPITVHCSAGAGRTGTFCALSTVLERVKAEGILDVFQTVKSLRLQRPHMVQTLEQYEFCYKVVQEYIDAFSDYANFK

Question: Which Ki ([1]; PTP1B) does the source give for `CCc1ccc(C(=O)NCCCC[C@H](NC(=O)[C@H](Cc2ccc(C(F)(F)P(=O)(O)O)cc2)NC(=O)[C@H](Cc2ccccc2)NC(=O)CO[C@H]2C[C@@H](C)CC[C@@H]2C(C)C)C(N)=O)cc1` [Compound 8] here?
Answer: Its Ki is 34 ± 2.8 nM.

Question: And the “selectivity for TC-PTP over PTP1B” value ([1]; TC-PTP versus PTP1B)?
Answer: The value was 8 fold.

Question: What about the Ki [2] of the same molecule?
Answer: The Ki was greater than 1000 nM.

Question: What about the “effect on pSrc416 phosphorylation” value [3] of the same molecule?
Answer: The value was “dose-dependent increase”.

Question: What about the Ki [4] of the same molecule?
Answer: The Ki was greater than 1000 nM.

Question: What about the Ki [5] of the same molecule?
Answer: The Ki was greater than 1000 nM.

Question: What about the Ki [6] of the same molecule?
Answer: Its Ki is greater than 1000 nM.
